From ChEMBL document CHEMBL4689842, “EUbOPEN Chemogenomics Library wave 1” (2021)
Values joined by “and” are separate entries in the source; they are usually repeats but may differ in a detail not shown here. Equal entries are not always repeated.

System: Fibroblast
Test: Multiplex assay against human fibroblast
Format: toxicity, cell-based
In short: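 Phenotypes for tubulin, mitochondrial mass and membrane permeability are expressed as per cents of healthy-nucleus cells. Cells were stained live at seeding with Hoechst33342, BioTracker Green Microtubule Cytoskeleton Dye, MitoTracker Red and Annexin V Alexa Fluor 680, then imaged after compound addition on a CQ1 microscope at 37°C and 5% CO2. Machine-learning gating in CellPathfinder separated Hoechst high-intensity objects from normal cells, divided normal cells by nuclear state (healthy, pyknosed, fragmented) and divided pyknosed cells into mitotic or apoptotic.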

[1] = 12 h, 1 µM, compound concentration 1 uM, replicate 1
[2] = 12 h, 1 µM, compound concentration 1 uM, replicate 2
[3] = 12 h, 10 µM, compound concentration 10 uM, replicate 1
[4] = 12 h, 10 µM, compound concentration 10 uM, replicate 2
[5] = 24 h, 1 µM, compound concentration 1 uM, replicate 1
[6] = 24 h, 1 µM, compound concentration 1 uM, replicate 2
[7] = 24 h, 10 µM, compound concentration 10 uM, replicate 1
[8] = 24 h, 10 µM, compound concentration 10 uM, replicate 2
[9] = 48 h, 10 µM, compound concentration 10 uM, replicate 1
[10] = 48 h, 10 µM, compound concentration 10 uM, replicate 2

CNC(=O)c1nn(C)c2c1C(C)(C)Cc1cnc(Nc3ccc(N4CCN(C)CC4)cc3)nc1-2 [MILCICLIB]
Population Apoptotic (%) [1]: 74%
Population Fragmented Nuclei (%) [1]: 26%
Population Healthy Nuclei (%) [1]: 59%
Population Hoechst High Intensity Objects (%) [1]: 6%
Population Membrane Permeable-Phenotype (%) [1]: 15%
Population Mitochondria Different-Phenotype (%) [1]: 7%
Population Mitotic Cells (%) [1]: 25%
Population Normal (%) [1]: 93%
Population Pyknosed Nuclei (%) [1]: 14%
Population Tubulin-Different-Phenotype (%) [1]: 30%
Total Cell Count [1]: 202
Population Apoptotic (%) [2]: 100%
Population Fragmented Nuclei (%) [2]: 64%
Population Healthy Nuclei (%) [2]: 34%
Population Hoechst High Intensity Objects (%) [2]: 34%
Population Membrane Permeable-Phenotype (%) [2]: 13%
Population Mitochondria Different-Phenotype (%) [2]: 31%
Population Mitotic Cells (%) [2]: 0%
Population Normal (%) [2]: 65%
Population Pyknosed Nuclei (%) [2]: 1%
Population Tubulin-Different-Phenotype (%) [2]: 54%
Total Cell Count [2]: 97
Population Apoptotic (%) [3]: 61% and 65% and 87%
Population Fragmented Nuclei (%) [3]: 29% and 25% and 26%
Population Healthy Nuclei (%) [3]: 40% and 48% and 55%
Population Hoechst High Intensity Objects (%) [3]: 11% and 12% and 13%
Population Mitochondria Different-Phenotype (%) [3]: 14% and 12% and 10%
Population Normal (%) [3]: 88% and 87% and 86%
Population Pyknosed Nuclei (%) [3]: 30% and 25% and 18%
Population Tubulin-Different-Phenotype (%) [3]: 77% and 74% and 40%
Population Apoptotic (%) [4]: 66% and 73% and 60%
Population Healthy Nuclei (%) [4]: 30% and 54% and 62%
Population Mitotic Cells (%) [4]: 33% and 26% and 40%
Population Normal (%) [4]: 70% and 90% and 97%
Total Cell Count [4]: 99 and 122 and 65
Population Apoptotic (%) [5]: 78%
Population Fragmented Nuclei (%) [5]: 27%
Population Healthy Nuclei (%) [5]: 57%
Population Hoechst High Intensity Objects (%) [5]: 12%
Population Membrane Permeable-Phenotype (%) [5]: 7%
Population Mitochondria Different-Phenotype (%) [5]: 13%
Population Mitotic Cells (%) [5]: 21%
Population Normal (%) [5]: 87%
Population Pyknosed Nuclei (%) [5]: 14%
Population Tubulin-Different-Phenotype (%) [5]: 33%
Total Cell Count [5]: 224
Population Apoptotic (%) [6]: 50%
Population Fragmented Nuclei (%) [6]: 60%
Population Healthy Nuclei (%) [6]: 33%
Population Hoechst High Intensity Objects (%) [6]: 33%
Population Membrane Permeable-Phenotype (%) [6]: 10%
Population Mitochondria Different-Phenotype (%) [6]: 30%
Population Mitotic Cells (%) [6]: 50%
Population Normal (%) [6]: 66%
Population Pyknosed Nuclei (%) [6]: 6%
Population Tubulin-Different-Phenotype (%) [6]: 40%
Total Cell Count [6]: 90
Population Apoptotic (%) [7]: 84% and 46% and 60%
Population Fragmented Nuclei (%) [7]: 37% and 29% and 34%
Population Healthy Nuclei (%) [7]: 47% and 50%
Population Hoechst High Intensity Objects (%) [7]: 20% and 12% and 15%
Population Mitochondria Different-Phenotype (%) [7]: 16% and 28% and 27%
Population Normal (%) [7]: 79% and 87% and 84%
Population Pyknosed Nuclei (%) [7]: 15% and 22%
Population Tubulin-Different-Phenotype (%) [7]: 46% and 80% and 58%
Population Apoptotic (%) [8]: 50% and 66% and 86%
Population Healthy Nuclei (%) [8]: 34% and 49% and 61%
Population Hoechst High Intensity Objects (%) [8]: 18%
Population Normal (%) [8]: 81%
Population Tubulin-Different-Phenotype (%) [8]: 35% and 100%
Total Cell Count [8]: 110 and 78 and 118
Population Apoptotic (%) [9]: 25% and 33%
Population Fragmented Nuclei (%) [9]: 45% and 39%
Population Healthy Nuclei (%) [9]: 42% and 49%
Population Hoechst High Intensity Objects (%) [9]: 15% and 19%
Population Membrane Permeable-Phenotype (%) [9]: 22% and 10%
Population Mitochondria Different-Phenotype (%) [9]: 15% and 22%
Population Mitotic Cells (%) [9]: 75% and 66%
Population Normal (%) [9]: 84% and 80%
Population Pyknosed Nuclei (%) [9]: 11%
Population Tubulin-Different-Phenotype (%) [9]: 68% and 80%
Total Cell Count [9]: 124 and 166
Population Apoptotic (%) [10]: 66%
Population Fragmented Nuclei (%) [10]: 35% and 36%
Population Healthy Nuclei (%) [10]: 62% and 60%
Population Hoechst High Intensity Objects (%) [10]: 18% and 14%
Population Membrane Permeable-Phenotype (%) [10]: 16% and 11%
Population Mitochondria Different-Phenotype (%) [10]: 11% and 17%
Population Mitotic Cells (%) [10]: 33%
Population Normal (%) [10]: 81% and 85%
Population Pyknosed Nuclei (%) [10]: 2%
Population Tubulin-Different-Phenotype (%) [10]: 84% and 96%
Total Cell Count [10]: 169 and 170
